Structures are written as SMILES.

The data set in a line: Toxicity liver stage against HepG2, at 10uM. Also on record: test concentration 10 uM, cell line HepG2-A16-CD81EGFP. The following applies: human, HepG2-A16-CD81EGFP cells; read-out: INHIBITION
The data set is classed as cell-based. In outline:
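Uninfected HepG2-A16-CD81EGFP cells, 3 × 10^3 per well, 1536-well, plated on prespotted compound at 10 μM final, parasite-free screening media added to match infected plates; puromycin 10 μM positive, DMSO 0.5% negative; run in parallel with 48 h PbLuc assay at 37 °C, 5% CO2; viability by CellTiter-Glo luminescence, normalized to controls.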
Regarding `Cc1cc(NC(=O)NCC2CCN(C(C)C)C2)no1` (stereo not drawn), the cytotoxicity at 10 µM is -15.3%. Under `COc1ccc(CN2C[C@@H](F)[C@@H](OCc3nc4cnccc4[nH]3)C2)cn1` stands 2.08%; under `O=C(Nc1ccccc1)[C@H]1O[C@H](CCN2CCNCC2)CC[C@@H]1O`, -7.49%; under `O[C@@H]1C[C@@H](c2nc(-c3ccccc3)no2)N(Cc2ccncc2)C1`, 2.77%. The same measure for `CSc1ncccc1C(=O)NCc1ccc(N(C)C)cc1`: 4.74%. The same measure for `CC(=O)N1N=C(c2cccs2)OC1C(=O)Nc1ccc(C)cc1` (stereo not drawn): -4.14%; for `C=C(C)COc1ccc(C(CC(=O)OC)c2oc(C)cc(=O)c2O)cc1` (stereo not drawn): -9.24%. On to `CC1CCN(c2ccc(=O)n(CC(=O)NCCc3ccccc3)n2)CC1`, for which the cytotoxicity at 10 µM is 0.277%. The same measure for `COc1ccc(S(=O)(=O)NCC(c2cccn2C)N(C)C)c(C)c1` (stereo not drawn): 7.78%; for `Cc1noc(C)c1CN1C[C@@H]2OCCN(Cc3cnn(C)c3)[C@@H]2C1`: -139%; for `Cc1cnc(C(=O)N2CCC3(CC2)CC(c2ccccc2)C(=O)N3)cn1` (stereo not drawn): 4.9%. Under `CC(C)n1[nH]c(=O)c2c1NC(=O)CC2C1CCCCC1` (stereo not drawn) stands -12.9%.

On to `CC(Cn1cc(Br)cn1)C(=O)Nc1ccncc1` (stereo not drawn), for which the cytotoxicity at 10 µM is -2.82%. For `Cc1cccc(N2CCCN=C2NC(=O)c2cccc(Cl)c2)c1`, the cytotoxicity at 10 µM came to 6.39%. The same measure for `O=C1CNc2ncnc(NCc3cccs3)c2N1`: 2.99%; for `O=C(CCn1nc(C(F)(F)F)c(Br)c1C1CC1)NN1CCOCC1`: 8.85%. Take `CCN(CC)S(=O)(=O)N1CCCC1c1nnc2n1CCN(C)CC2` (stereo not drawn): the cytotoxicity at 10 µM amounted to 0.45%. For `O=C(O)[C@@H]1OCC(=O)N(Cc2cccc(Cl)c2)[C@@H]1c1ccccc1`, the cytotoxicity at 10 µM came out at 3.94%.

Regarding `CN1CCCC1c1ccnc(-c2ccccc2)n1` (stereo not drawn), the cytotoxicity at 10 µM stood at 2.77%. Consider `O=C(NCC1(O)COCCN(Cc2cccc(O)c2)C1)c1cnccn1` (stereo not drawn), for which the cytotoxicity at 10 µM is -6.49%. The same measure for `Cc1cccc(CNC(Cc2ccsc2)c2nccs2)n1` (stereo not drawn): 2.83%. For `CC(C)(C)c1cc(NC(=O)CN(Cc2cccs2)Cc2cccs2)on1`, the cytotoxicity at 10 µM was 14.2%. Under `CC(=O)N1CCC(C(=O)Nc2nnc(C(F)(F)F)[nH]2)CC1` stands -3.37%; under `Cc1n[nH]c(-c2ccc(NC(=O)C(C)(C)N3CCN(C)CC3)cc2)n1`, -0.876%. Under `Cc1cc(OC(F)F)c(C(=O)NCC(O)c2cccc(F)c2)s1` (stereo not drawn) stands -4.3%; under `O=C(Nc1cccnc1)C1=Cc2ccccc2OC1`, 4.19%; under `COc1cccc(COC(C)C(=O)N(C)Cc2nnc3n2CCC3)c1` (stereo not drawn), 6.32%.

`O=C(NCc1cc(-c2ccccc2)no1)NC1CCCCNC1=O` (stereo not drawn): the cytotoxicity at 10 µM is -145%. On to `CC(C)c1noc(OCC(=O)N2CCCCC2C)n1` (stereo not drawn), for which the cytotoxicity at 10 µM is 1.45%. The same measure for `CCc1cnc(CNC(=O)NCCCO)s1`: -5.42%; for `CN1CCc2ccc(NCc3cscn3)cc2C1=O`: -2.43%; for `CC(O)(CNc1ccc(Cl)c(C#N)n1)c1ccccc1` (stereo not drawn): -9.06%. The same measure for `Cc1c(C(=O)NC2CCCOc3cc(Cl)ccc32)cnn1C` (stereo not drawn): -0.572%. The same measure for `Cc1nc(NC(=O)C(C)N(C)Cc2cccc(C#N)c2)sc1C` (stereo not drawn): -0.506%. On to `Cc1c(C(=O)N2CC(C)(C)C2(C)C)nnn1-c1cccc2cnccc12`, for which the cytotoxicity at 10 µM is 9.68%. The same measure for `O=C(CCNc1ncccn1)NCc1ccc(Br)s1`: 6.72%. As to `CC(C)Oc1ccc(C(=O)Cn2cnnc2[S+](C)[O-])cc1` (stereo not drawn), the cytotoxicity at 10 µM was -4.68%. Under `COc1ccc(C(=O)O)c(OCC(=O)NC(C)c2ccccc2)c1` (stereo not drawn) stands 1.97%; under `O=C(CCNC(=O)N1CCC(c2ccccc2)C1)N1CCCCC1` (stereo not drawn), -3.41%. As to `CS(=O)(=O)NCCC1CCCCN1C(=O)NCCc1ccccn1` (stereo not drawn), the cytotoxicity at 10 µM is -4.24%. Consider `CS(=O)(=O)N1CCc2c(cccc2NC(=O)NC2CCCC2)C1`, for which the cytotoxicity at 10 µM was -6.78%. Under `COc1cccc(OCC(=O)Nc2cc(C)cnc2OC)c1` stands -11.4%; under `O=C(COC1CCCC1)NCCCn1nc2ccccn2c1=O`, 5.78%. For `Cc1nc(C2CCCN2CC(=O)Nc2c(C)nn(C)c2C)no1` (stereo not drawn), the cytotoxicity at 10 µM is -3.08%.

`CC(=O)Nc1cccc(CNC(=O)N(C)Cc2ccccc2)c1`: the cytotoxicity at 10 µM was -2.11%.

On to `CC(C)Oc1ccccc1C(=O)NCCc1nncn1C`, for which the cytotoxicity at 10 µM is -7.71%.

As for `COc1cccc(NC(=O)N(CCO)C2CCc3ccccc32)c1` (stereo not drawn), the cytotoxicity at 10 µM is -1.08%. As for `O=C(Nc1nncs1)N(Cc1cccc(F)c1)C1CC1`, the cytotoxicity at 10 µM was found to be 47.6%. Take `CC(C)c1nc2c(n1C)CCN(CCCc1nc3ccccc3o1)C2`: the cytotoxicity at 10 µM stood at 2.07%. Under `CN(Cc1ccc(Br)s1)Cn1nc(-c2ccc(F)cc2)oc1=O` stands 1.64%. Under `COCCOc1cc(C(=O)N2CC(C)c3ccccc32)ccn1` (stereo not drawn) stands 2.16%. Turning to `Cc1cc(CNC(=O)CC2CN(C(=O)OC(C)(C)C)C2)ccc1F`, the cytotoxicity at 10 µM came to 4.21%.

Turning to `Cn1cnnc1CNC(=O)C1CCCN(Cc2ccccc2)C1` (stereo not drawn), the cytotoxicity at 10 µM stood at 3.57%. Under `CCC(CNS(=O)(=O)c1c[nH]cn1)Oc1ccccc1F` (stereo not drawn) stands 7.22%. The same measure for `O=C1C(n2nnc(-c3cccs3)n2)CCN1CC(F)(F)F` (stereo not drawn): -0.0198%. Under `COC(=O)C1CCCCN1Cc1cccc(C(=O)NCc2ccco2)c1` (stereo not drawn) stands -12.5%; under `CCc1nsc(N2CCn3c(nnc3C(F)(F)F)C2)n1`, -0.657%. Consider `Cc1cc(C)c(CNc2ncnc3ccsc23)c(=O)[nH]1`, for which the cytotoxicity at 10 µM was determined as 15.9%.

As for `Cc1c(CNC(=O)Nc2cccc3c2CCN3C)cnn1C`, the cytotoxicity at 10 µM is -1.02%. Consider `CCOCCN1CCN(CCCc2nnnn2-c2ccccc2)CC1`, for which the cytotoxicity at 10 µM was 6.45%.

Regarding `CC(C)c1nsc(N2CCc3sccc3C2)n1`, the cytotoxicity at 10 µM was determined as 20.9%. The same measure for `Clc1ccc(CN2CCN(Cn3nccc3-c3cccnc3)CC2)s1`: 8.64%. For `CS(=O)(=O)NCCC(=O)NC1CCc2nccn2C1` (stereo not drawn), the cytotoxicity at 10 µM came to 9.46%. Under `COc1cc(C)c(C(C)NC(=O)Nc2nnc(C)s2)cc1OC` (stereo not drawn) stands 1.03%; under `CCN(CC)C(=O)c1ccc(NC(=O)CNc2ccc(F)cc2Cl)cc1`, -5.31%; under `CO[C@H]1CN(C(=O)c2ccnnc2)[C@@H]2COC[C@H]12`, 2.83%.

With `Cc1cccc(C2CCCN(C(=O)CN3CCCC3=O)C2)c1` (stereo not drawn), the cytotoxicity at 10 µM is -0.942%. The same measure for `OC1(CN2CCc3nnc(Cc4cccnc4)n3CC2)CCCNC1` (stereo not drawn): 21.7%.

Turning to `Cn1cc(C(=O)N2CCCC(c3ncc[nH]3)C2)cn1` (stereo not drawn), the cytotoxicity at 10 µM turned out to be 1.95%. The same measure for `Cc1nnsc1CNC(=O)c1ccc2c(c1)nc(N1CCOCC1)n2C`: -13.8%; for `Cc1cc(C(=O)NCc2cccnc2N2CCc3ccccc3C2)[nH]n1`: 14.4%; for `COCc1noc(-c2ccc(N(C)Cc3ncccc3C)nc2)n1`: -0.0612%. Under `Cc1ccc(C(=O)N2CCC3(CCC(=O)N(C(C)C)C3)CC2)c(O)c1` stands 17.5%; under `CCC[C@H]1CN(CCS(C)(=O)=O)C[C@@H]1NC(=O)c1cccnn1`, 3.25%. The same measure for `Cn1c(N2CCOCC2)nc2cc(C(=O)N3CCCOCC3)ccc21`: -1.29%; for `O=C(CN1CCCCCC1)NCCSc1cnn[nH]1`: -7.15%; for `Cc1ccc(F)c(OC2(C(=O)O)CCN(C(=O)c3ccco3)CC2)c1`: 5.99%. Regarding `CN(C)CC1(O)CCCN(c2nc(-c3ccccc3)no2)CC1` (stereo not drawn), the cytotoxicity at 10 µM is -4.6%.

`c1coc(-c2nc(CNC3CCCNC3)no2)c1` (stereo not drawn): the cytotoxicity at 10 µM was -25.2%. The same measure for `c1ccc(-c2nc3c(c(NCCc4c[nH]cn4)n2)CCNC3)cc1`: -123%; for `Cn1ccnc1CN1CCCN(C(=O)c2ccc(O)nc2)CC1`: -26.3%. For `c1cnc(-c2nc(CNC3CCc4ncnn4C3)cs2)nc1` (stereo not drawn), the cytotoxicity at 10 µM was -5.66%.

Regarding `CCCc1n[nH]c(C2CN(Cc3nnc(C4CCC4)o3)CCO2)n1` (stereo not drawn), the cytotoxicity at 10 µM is -2.42%.

Turning to `CC(NC(=O)NCCCc1n[nH]c(N)c1C#N)c1ccc(F)cc1` (stereo not drawn), the cytotoxicity at 10 µM is -13.7%.

Take `Clc1ccc(-c2nc(CN3CCCC3Cn3cncn3)co2)cc1` (stereo not drawn): the cytotoxicity at 10 µM was -1.66%. For `COc1ncccc1CNC(=O)N1CCCC1c1ccsc1` (stereo not drawn), the cytotoxicity at 10 µM was -15.9%. Under `Cc1cc(C)n(C2CN(CC(O)c3ccc(C(F)(F)F)cc3)C2)n1` (stereo not drawn) stands -5.94%. The same measure for `CC(C)C(=O)NCc1ccc(N2CCCC2)nc1`: -18.4%; for `CCCc1nc(C)c(C(=O)NCCNc2ncccc2C#N)s1`: -19.5%; for `CC(C)N1CCC2(CCNCC2)C1=O`: -2.98%.

Regarding `Cc1ccc(C(N)c2cccc(S(C)(=O)=O)c2)c(C)c1` (stereo not drawn), the cytotoxicity at 10 µM was -6.44%. `Cc1ccc(CN2CC(C(=O)Nc3ccccc3)C3(CCOCC3)C2)o1` (stereo not drawn): the cytotoxicity at 10 µM turned out to be 0.927%. As for `Cn1ccnc1CN1CC[C@H]2CO[C@H](CNc3ncccn3)[C@H]2C1`, the cytotoxicity at 10 µM was -5.81%. The same measure for `CCCNC(c1cccnc1)c1ccc(F)c(C)c1` (stereo not drawn): 0.821%; for `CCN1CCC2(CC1)CC(NC(=O)NC)c1cc(C)ccc12` (stereo not drawn): -6.01%. Consider `Cn1cc(N2CC3(CCN(CC4CCOCC4)CC3)OCC2=O)cn1`, for which the cytotoxicity at 10 µM was -9.29%.

Regarding `CC(C)=CCN1C[C@@H]2CC[C@H]1CN(C(=O)Cc1c(C)[nH]c(C)nc1=O)C2`, the cytotoxicity at 10 µM came to 2.48%. As to `CNc1nc2cn(C3CCCC3)c(=O)c-2c[nH]1`, the cytotoxicity at 10 µM is 7.17%.

The values above are taken from ChEMBL document CHEMBL4513216, “Probing the Open Global Health Chemical Diversity Library for Multistage-Active Starting Points for Next-Generation Antimalarials” (ACS Infect Dis, 2020).
